Only some compounds are listed: those with a hit (about 2% of all), similar ones and a draw of the others.
IMP-1 inh-1: blocks Pseudomonas aeruginosa IMP-1 metallo-beta-lactamase; inhibition, % at 5.6 µM; AID 1556; purified IMP-1, nitrocefin hydrolysis, epi-absorbance fluorescence; 290,000 tested, 0.45% active;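 active means inhibition above the mean plus 3 SD of all compounds in the same screening run, cut at about 4.5% in these data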
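System: purified IMP-1; amount: IMP-1 0.2 nM before substrate addition; compound: single dose, 5.6 µM; times: 25 °C, 15 min preincubation, 25 min reaction; signal: Epi-absorbance via hydrolysed-nitrocefin quenching of white-plate fluorescence, 480/530 nm, EDTA stop; benchmarks: DMSO with and without IMP-1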
VIM-2 inh: inhibitors of Pseudomonas aeruginosa VIM-2 metallo-beta-lactamase | purified VIM-2, nitrocefin hydrolysis, epi-absorbance fluorescence | inhibition, % at 5.6 µM | 290,000 tested, 0.89% active;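 active means inhibition above the mean of all tested compounds plus 3 SD, cutoff set per screening run, cut at about 7.5% in these data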;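 further: red hydrolysis product quenches plate fluorescence so inhibitors raise well fluorescence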
PLCb3 inh: blocks human PLC-beta3 enzyme activity; AID 720704; 370,000 tested, 0.18% active; Q01970; inhibition, % at 12.2 µM; Purified PLC-beta3, fluorogenic substrate, fluorescence; in the data active means inhibition above about 11%
PvdQ inh: P. aeruginosa PvdQ acylase inhibition; purified PvdQ acylase, fluorescence plate reader; inhibition, % at 10 µM; 340,000 tested, 0.063% active; AID 488965; in the data active means inhibition above about 30%, passing the limit was not always enough
PLCg1 inh: blocks human PLC-gamma1 enzyme activity | purified PLC-gamma1, fluorogenic substrate, fluorescence | inhibition, % at 12.2 µM | 370,000 tested, 0.84% active | AID 720700; in the data active means inhibition above about 9.5%
IMP-1 inh-2: blocks IMP-1 metallo-beta-lactamase in VIM-2 selectivity screen. purified IMP-1, nitrocefin hydrolysis, epi-absorbance fluorescence. shares compounds with VIM-2 inh. 1,300 tested, under 10 active. inhibition, % at 5.6 µM; call rule not given here
VIM-2 FRET ctr: inhibits VIM-2 in FRET assay to exclude epi-absorbance artifacts | shares compounds with VIM-2 inh | purified VIM-2, CCF2 FRET substrate hydrolysis | inhibition, % at 5.6 µM | 1,300 tested, 23% active | AID 1857;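 active means inhibition above the mean of all tested compounds plus 3 SD, cut at about 19% in these data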
TEM-1 inh: blocks E. coli TEM-1 beta-lactamase in VIM-2 selectivity screen | shares compounds with VIM-2 inh | Purified TEM-1, nitrocefin hydrolysis, epi-absorbance fluorescence | inhibition, % at 5.6 µM | 1,300 tested, 3% active | AID 1866;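 active means inhibition above that campaign's mean inhibition plus 3 SD, cut at about 0.46% in these data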
VIM-2 inh conf: confirmation of P. aeruginosa VIM-2 metallo-beta-lactamase inhibitors; shares compounds with VIM-2 inh; purified VIM-2, nitrocefin hydrolysis, epi-absorbance; inhibition, % at 5.6 µM; 1,300 tested, 96% active; AID 2187;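 active means inhibition of the VIM-2 beta-lactamase enzyme above about 11% from the earlier first-round screen, limit read from the data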
Each line names hits and unclear results; the compound was inactive in the other large screens (follow-up assays come after a bar, where shown).

Cc1nc2ccccc2c2oc(C(=O)NCCN3CCN(C)CC3)cc12	VIM-2 inh 41.8 | IMP-1 inh-2 inactive | VIM-2 FRET ctr inactive | TEM-1 inh inactive | VIM-2 inh conf 53.4
Cc1cc(C)n(-c2nc(NCc3cccnc3)c3c4c(sc3n2)COC(C)(C)C4)n1	VIM-2 inh 47.5 | IMP-1 inh-2 inactive | VIM-2 FRET ctr inactive | TEM-1 inh inactive | VIM-2 inh conf 64.1
Cc1c(OC(C)C(=O)NCCCN2CCOCC2)ccc2c3c(c(=O)oc12)CCC3 (centres undefined)	VIM-2 inh 24 | IMP-1 inh-2 inactive | VIM-2 FRET ctr inactive | TEM-1 inh inactive | VIM-2 inh conf 33
CCOC(=O)CC1C(=O)NCCN1C(=O)c1cc2c(=O)n3cccc(C)c3nc2s1 (centres undefined)	VIM-2 inh 13.9 | IMP-1 inh-2 inactive | VIM-2 FRET ctr inactive | TEM-1 inh inactive | VIM-2 inh conf 26.4
CC(C)(C)NC(=O)CON=C1c2ccccc2-c2ccccc21	none
O=C(COc1cc2oc(=O)c3c(c2cc1Cl)CCC3)NCC(O)c1ccccc1 (centres undefined)	VIM-2 inh 13.9 | IMP-1 inh-2 inactive | VIM-2 FRET ctr inactive | TEM-1 inh inactive | VIM-2 inh conf 26.2
Cc1cc(=O)oc2c(C)c(OCC(=O)NCCCN3CCCC3=O)ccc12	none
COc1ccc(N2CCc3c(C)nc4c(OC)cc(OC)cc4c32)cc1	VIM-2 inh 14.6 | IMP-1 inh-2 inactive | VIM-2 FRET ctr inactive | TEM-1 inh inactive | VIM-2 inh conf 22.0
CCOC(=O)c1ccccc1N/C=C1\CCCCC1=O	VIM-2 inh 13.8 | IMP-1 inh-2 inactive | VIM-2 FRET ctr 23.9 | TEM-1 inh inactive | VIM-2 inh conf 26.6
O=C(Nc1ncc(Cc2ccccc2)s1)C1CCCO1 (centres undefined)	none
CC/C=C\[C@H](O)[C@H](O)C1=C(C)C(=O)[C@]2(O1)C(=O)N[C@@](OC)(C(=O)c1ccccc1)[C@@H]2O	none (no result: IMP-1 inh-1, VIM-2 inh, PvdQ inh)
c1cncc(Nc2nc(-c3cccnc3)cs2)c1	VIM-2 inh 12.2 | IMP-1 inh-2 inactive | VIM-2 FRET ctr inactive | TEM-1 inh inactive | VIM-2 inh conf 41.2
Cc1nn2c(-c3ccc(F)cc3)ccnc2c1Cl	VIM-2 inh 59.2 | IMP-1 inh-2 inactive | VIM-2 FRET ctr inactive | TEM-1 inh inactive | VIM-2 inh conf 70.0
O=[N+]([O-])c1ccc(C23CC4CC(CC(O)(C4)C2)C3)cc1	VIM-2 inh 15.2 (no result: PLCb3 inh, PvdQ inh, PLCg1 inh) | IMP-1 inh-2 inactive | VIM-2 FRET ctr 34.2 | TEM-1 inh inactive | VIM-2 inh conf 22.4
Oc1ccc(C2=Nn3c(nnc3-c3ccco3)SC2)cc1O	VIM-2 inh 16 | IMP-1 inh-2 inactive | VIM-2 FRET ctr inactive | TEM-1 inh inactive | VIM-2 inh conf 28
COc1ccc2c(c1)c1nc3n(c(=O)c1n2CC(=O)Nc1ccccc1)CCCS3	none
O=C(Oc1ccc(/C=N/NC(=O)c2ccccc2O)cc1)c1ccccc1	none
O=C(CSc1nnc(NC(=O)c2ccccc2[N+](=O)[O-])s1)NCc1ccco1	VIM-2 inh 40.8 | IMP-1 inh-2 inactive | VIM-2 FRET ctr 64.0 | TEM-1 inh inactive | VIM-2 inh conf 45.7
CCCc1[nH]nc2c1C1(CCN(C(=O)OCc3ccccc3)CC1)C(C#N)=C(N)O2	VIM-2 inh 18 | IMP-1 inh-2 inactive | VIM-2 FRET ctr 22 | TEM-1 inh 0.5 | VIM-2 inh conf inactive
O=c1c2cc3cc(Cl)ccc3nc2ncn1CCc1c[nH]c2ccccc12	none (no result: IMP-1 inh-1, VIM-2 inh, PvdQ inh)
CCCC[n+]1ccn(-c2nc3ccccc3nc2[N-]S(=O)(=O)c2cccs2)c1	VIM-2 inh 19 | IMP-1 inh-2 inactive | VIM-2 FRET ctr inactive | TEM-1 inh inactive | VIM-2 inh conf 21
CN1CCc2c(sc(NC(=O)c3cc(Cl)sc3Cl)c2C(N)=O)C1	VIM-2 inh 14 (no result: PvdQ inh) | IMP-1 inh-2 inactive | VIM-2 FRET ctr inactive | TEM-1 inh inactive | VIM-2 inh conf 21
O=C(c1ccc(N2CCNCC2)cc1)c1cccnc1	VIM-2 inh 16 | IMP-1 inh-2 inactive | VIM-2 FRET ctr inactive | TEM-1 inh inactive | VIM-2 inh conf 43
Cc1ccc(NC(=O)C2CC3CCC2C3)cc1 (centres undefined)	none (no result: IMP-1 inh-1, VIM-2 inh, PvdQ inh)
COc1ccc(-c2c(C)nn3c(-c4ccccc4)cc(C)nc23)cc1	none
O=C(CSc1nnc(NC(=O)c2ccccc2F)s1)NCc1ccco1	VIM-2 inh 41.1 | IMP-1 inh-2 inactive | VIM-2 FRET ctr 68.4 | TEM-1 inh inactive | VIM-2 inh conf 48.8
COc1cc2c(cc1NC(=O)CSc1nnc(-c3ccccc3F)n1-c1ccc(C)cc1)oc1ccccc12	none (no result: IMP-1 inh-1, VIM-2 inh, PvdQ inh)
CN(CCCOC(=O)c1cc2ccccc2o1)C1CN(Cc2cn(Cc3ccccc3C(F)(F)F)nn2)S(=O)(=O)C1 (centres undefined)	none (no result: IMP-1 inh-1, VIM-2 inh, PvdQ inh)
COc1ccccc1C(=O)Nc1nnc(SCC(=O)NCc2ccco2)s1	VIM-2 inh 46.4 (no result: PLCb3 inh, PLCg1 inh) | IMP-1 inh-2 inactive | VIM-2 FRET ctr 70.2 | TEM-1 inh inactive | VIM-2 inh conf 52.6
Nn1cnnc1N/N=C/c1cccc(Cl)c1Cl	none
Cc1cc(OCC(=O)NCCCN2CCCC2=O)c2c(C)c(C)c(=O)oc2c1	none
CC(=O)Nc1ccc(Nc2cc(N(C)C)c3nonc3c2[N+](=O)[O-])cc1	VIM-2 inh 29.5 | IMP-1 inh-2 inactive | VIM-2 FRET ctr inactive | TEM-1 inh inactive | VIM-2 inh conf 36.2
O=C1OC(c2ccccc2)=N/C1=C\C=C\c1ccccc1[N+](=O)[O-]	VIM-2 inh 16.4 | IMP-1 inh-2 inactive | VIM-2 FRET ctr 30.2 | TEM-1 inh inactive | VIM-2 inh conf 9.9
COc1ccc(-c2csc3nc(C(C)C)oc(=O)c23)cc1OC	none
Fc1ccc(-c2n[nH]c(=S)n2Cc2ccccc2)cc1	none (no result: PLCb3 inh, PLCg1 inh)
Cc1cccc(C(=O)Nc2c(-c3ccccc3)nc3ncccn23)c1	none (no result: IMP-1 inh-1, VIM-2 inh, PvdQ inh)
CCCN(CCC)C(=O)c1cc2c(=O)n3cccc(C)c3nc2s1	VIM-2 inh 12.5 | IMP-1 inh-2 inactive | VIM-2 FRET ctr inactive | TEM-1 inh inactive | VIM-2 inh conf 17.4
Cc1cccn2c(=O)c3cc(C(=O)NC4CCCC4)sc3nc12	VIM-2 inh 16.6 | IMP-1 inh-2 inactive | VIM-2 FRET ctr inactive | TEM-1 inh inactive | VIM-2 inh conf 15.3
Cc1sc2nc(SCC(=O)c3ccc(O)c(O)c3)n(C)c(=O)c2c1C	none (no result: IMP-1 inh-1, VIM-2 inh, PvdQ inh)
Cc1nc(C)c(-c2csc(Nc3cccnc3)n2)s1	VIM-2 inh 30.1 | IMP-1 inh-2 inactive | VIM-2 FRET ctr inactive | TEM-1 inh inactive | VIM-2 inh conf 45.2
